Assays:
[1] = Bioavailability in dog; type: ADME, organism-based, Canis lupus familiaris; conditions: in vivo
Summary of the method: (§1)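 PK in dog and rhesus macaque. Bioavailability, plasma clearance (mL/min/kg) and terminal half-life derived from plasma drug levels.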

[2] = Half life in rat; type: ADME, organism-based; conditions: in vivo
[3] = Plasma clearance in rat; type: ADME, organism-based
[4] = test system: Rattus norvegicus; test: Reduction of body weight in DIO rat assessed as weight change at 0.3 mg/kg, po after 18 hrs; type: functional
Summary of the method: (§2)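 Acute study in diet-induced obese rats. A single oral dose was given and rats were monitored for 18 h. Food intake suppression and body weight change were measured relative to vehicle-treated controls.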

[5] = Bioavailability in rhesus monkey; type: ADME, organism-based, Macaca mulatta; conditions: in vivo; summary of the method: as §1
[6] = test system: Rattus norvegicus; test: Suppression of food intake in DIO rat at 0.1 mg/kg, po relative to control; type: functional; summary of the method: as §2
[7] = Plasma clearance in rhesus monkey; type: ADME, organism-based, Macaca mulatta; summary of the method: as §1
[8] = Drug level in rat brain at 1 mg/kg, iv after 4 hrs; type: ADME, organism-based; design: dose 1 mg/kg, route intravenous; conditions: read-out: Drug uptake
[9] = test system: Rattus norvegicus; test: Suppression of food intake in DIO rat at 0.3 mg/kg, po relative to control; type: functional; summary of the method: as §2
[10] = Plasma clearance in dog; type: ADME, organism-based, Canis lupus familiaris; summary of the method: as §1
[11] = Bioavailability in rat; type: ADME, organism-based; conditions: in vivo
[12] = molecular target: Cannabinoid receptor 2 (Homo sapiens, UniProt P34972); test: Inhibition of human CB2 receptor
Sequence of Cannabinoid receptor 2 (P34972 whole entry): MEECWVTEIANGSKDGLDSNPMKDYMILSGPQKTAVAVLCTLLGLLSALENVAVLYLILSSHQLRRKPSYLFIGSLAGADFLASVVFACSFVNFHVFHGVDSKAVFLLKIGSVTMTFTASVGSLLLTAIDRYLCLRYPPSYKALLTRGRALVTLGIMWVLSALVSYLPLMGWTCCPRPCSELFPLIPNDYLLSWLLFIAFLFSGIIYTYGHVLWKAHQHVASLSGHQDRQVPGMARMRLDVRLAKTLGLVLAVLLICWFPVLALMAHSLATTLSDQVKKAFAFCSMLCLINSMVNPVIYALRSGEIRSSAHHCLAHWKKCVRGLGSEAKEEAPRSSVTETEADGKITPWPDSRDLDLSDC

[13] = test system: Rattus norvegicus; test: Reduction of body weight in DIO rat assessed as weight change at 0.1 mg/kg, po after 18 hrs; type: functional; summary of the method: as §2
[14] = molecular target: Cannabinoid receptor 1 (Homo sapiens, UniProt P21554); test: Inhibition of human CB1 receptor
Sequence of Cannabinoid receptor 1 (P21554 whole entry): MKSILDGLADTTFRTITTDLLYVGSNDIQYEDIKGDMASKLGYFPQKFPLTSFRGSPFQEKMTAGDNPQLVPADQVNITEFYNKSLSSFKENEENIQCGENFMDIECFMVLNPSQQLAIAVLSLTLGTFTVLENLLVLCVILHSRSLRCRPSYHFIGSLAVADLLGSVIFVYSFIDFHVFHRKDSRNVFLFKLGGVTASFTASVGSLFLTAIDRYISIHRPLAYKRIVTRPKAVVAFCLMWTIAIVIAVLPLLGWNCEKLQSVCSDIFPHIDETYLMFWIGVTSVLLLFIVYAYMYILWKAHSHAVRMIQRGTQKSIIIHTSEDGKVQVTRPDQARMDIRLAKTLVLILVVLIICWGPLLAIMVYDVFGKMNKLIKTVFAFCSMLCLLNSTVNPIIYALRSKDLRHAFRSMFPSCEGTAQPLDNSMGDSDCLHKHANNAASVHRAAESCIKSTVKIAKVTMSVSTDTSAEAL

[15] = Half life in dog; type: ADME, organism-based, Canis lupus familiaris; conditions: in vivo; summary of the method: as §1
[16] = Half life in rhesus monkey; type: ADME, organism-based, Macaca mulatta; conditions: in vivo; summary of the method: as §1
[17] = Ratio of drug level in brain to plasma in rat at 1 mg/kg, iv after 4 hrs; type: ADME, organism-based; design: dose 1 mg/kg, route intravenous
[18] = Drug level in rat plasma at 1 mg/kg, iv after 4 hrs; type: ADME, organism-based; design: dose 1 mg/kg, route intravenous; conditions: read-out: Drug uptake

For `CC(=O)Nc1c(C(=O)C(C)(C)O)oc2nc(-c3ccccc3Cl)c(-c3ccc(Cl)cc3)cc12`, the bioavailability [1] was 87%, the half-life [2] was 4.8 h and the clearance [3] was 16 mL/min/kg. For the same compound, the Activity [4] was -1 g, the bioavailability [5] was 100% and the Activity [6] was 28%. The clearance [7] was 2.8 mL/min/kg, the concentration at 4 h [8] was 56 nM and the Activity [9] was 41%. The clearance [10] was 5 mL/min/kg, the bioavailability [11] was 61% and the IC50 [12] was 5400 nM. For the same compound, the Activity [13] was -1 g, the IC50 [14] was 5.4 nM and the half-life [15] was 26 h. It also gave a half-life [16] of 45 h, a Kp at 4 h [17] of 0.77 and a concentration at 4 h [18] of 72 nM.

From ChEMBL document CHEMBL1156265, “Furo[2,3-b]pyridine-based cannabinoid-1 receptor inverse agonists: synthesis and biological evaluation. Part 1” (Bioorg Med Chem Lett, 2010)
